# From ChEMBL document CHEMBL3352135, “Antiproliferative prenylated xanthones and benzophenones from the roots of Cudrania tricuspidata in HSC-T6 cells” (J Nat Prod, 2014)
# Legend:
# [1] = Antiproliferative activity against rat HSC-T6 cells assessed as reduction in cell viability; assay type: functional, cell-based
# Outline: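 Immortalized rat hepatic stellate line HSC-T6. Viability was measured by a procedure from earlier work, and IC50 values were derived from it. Epigallocatechin-3-gallate was the positive control.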
# [2] = Induction of apoptosis in rat HSC-T6 cells assessed as viable cells at 1 uM after 48 hrs using annexin-V/PI double staining by flow cytometry (reference value: 99.2 %); assay type: functional; details: HSC-T6, 48 h, read-out: Activity
# [3] = Induction of apoptosis in rat HSC-T6 cells assessed as early apoptotic cells at 1 uM after 48 hrs using annexin-V/PI double staining by flow cytometry (reference value: 0.150 %); assay type: functional
# [4] = Induction of apoptosis in rat HSC-T6 cells assessed as late apoptotic cells at 1 uM after 48 hrs using annexin-V/PI double staining by flow cytometry (reference value: 0.130 %); assay type: functional
# [5] = Induction of apoptosis in rat HSC-T6 cells assessed as necrotic cells at 1 uM after 48 hrs using annexin-V/PI double staining by flow cytometry (reference value: 0.550 %); assay type: functional
# [6] = Induction of apoptosis in rat HSC-T6 cells assessed as viable cells at 3 uM after 48 hrs using annexin-V/PI double staining by flow cytometry (reference value: 99.2 %); assay type: functional; details: HSC-T6, 48 h, read-out: Activity
# [7] = Induction of apoptosis in rat HSC-T6 cells assessed as early apoptotic cells at 3 uM after 48 hrs using annexin-V/PI double staining by flow cytometry (reference value: 0.150 %); assay type: functional
# [8] = Induction of apoptosis in rat HSC-T6 cells assessed as late apoptotic cells at 3 uM after 48 hrs using annexin-V/PI double staining by flow cytometry (reference value: 0.130 %); assay type: functional
# [9] = Induction of apoptosis in rat HSC-T6 cells assessed as necrotic cells at 3 uM after 48 hrs using annexin-V/PI double staining by flow cytometry (reference value: 0.550 %); assay type: functional
Compound,IC50 [1] [µM],also measured
O=c1c2ccc(O)cc2oc2ccc(O)cc12,> 30,
CC1(C)C=Cc2c(cc(O)c3c(=O)c4c5c(ccc4oc23)OC(C)(C)C=C5)O1,> 30,
C[C@@H]1Oc2cc3oc4c5c(c(O)cc4c(=O)c3c(O)c2C1(C)C)OC(C)(C)C=C5,15.9,
C=CC(C)(C)c1c(OC)cc(O)c2c(=O)c3ccc(O)c(O)c3oc12 [ISOCUDRANIAXANTHONE B],17.3,
COc1cc2oc3cc(O)cc(O)c3c(=O)c2cc1OC,> 30,
CC1(C)C=Cc2cc(C(=O)c3cccc(O)c3)c(O)c(O)c2O1,7.1,
CC1Oc2cc(O)c3c(=O)c4ccc(O)c(O)c4oc3c2C1(C)C (centres undefined),13.1,
C=CC(C)(C)c1c(OC)c(CC=C(C)C)c2oc3cc(O)c(O)cc3c(=O)c2c1O,9.7,viability at 1 µM [2]: 80.8%; Activity [3]: 11.5%; Activity [4]: 2.54%; Activity [5]: 5.19%; viability at 3 µM [6]: 78.8%; Activity [7]: 8.76%; Activity [8]: 5.81%; Activity [9]: 6.67%
CC(C)=CCc1c(O)cc(O)c2c(=O)c3cccc(O)c3oc12,> 30,
C=CC(C)(C)c1c(O)c(CC=C(C)C)c2oc3cc(O)c(O)cc3c(=O)c2c1O [MACLURAXANTHONE B],13.3,
CC(C)=CCc1c(O)c(O)cc2c(=O)c3c(O)c4c(cc3oc12)OC(C)C4(C)C (centres undefined) [CUDRAXANTHONE M],10.4,
COc1c2c(c3c(=O)c4ccc(O)c(O)c4oc3c1CC=C(C)C)O[C@H](C)C2(C)C,14.8,
CC(C)=CCc1c(O)cc(O)c2c(=O)c3c(CC=C(C)C)c(O)ccc3oc12 [GERONTOXANTHONE H],> 30,
COc1c(CC=C(C)C)c(O)c2c(=O)c3cc(O)c(O)cc3oc2c1CC=C(C)C [CUDRATRICUSXANTHONE K],> 30,
O=C(O[C@@H]1Cc2c(O)cc(O)cc2O[C@@H]1c1cc(O)c(O)c(O)c1)c1cc(O)c(O)c(O)c1 [EPIGALOCATECHIN GALLATE],29.8,
COc1c2c(c3c(=O)c4cc(O)c(O)cc4oc3c1CC=C(C)C)O[C@@H](C)C2(C)C,15.2,
